Reference: paper PMC11604526 (Cell Reports Medicine, 2024)
Square brackets hold non-standard residues; d marks the D form. Ends that are not written are not given here. Dmt = Cc1cc(O)cc(C)c1C[C@H](N)C(=O)O; Cha = N[C@@H](CC1CCCCC1)C(=O)O

Key:
GAT-1 and Synt1A = GAT-1 and Synt1A total levels and membrane fractions in cultured neurons; assay type: cell-based, mouse; conditions: GSNO 50 μM for 6 h; n = 5
Method in brief: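 Primary cortical neurons from E16 mice were grown on poly-L-ornithine in Neurobasal with 2% B27. For membrane fractions, cells were permeabilized in extraction buffer 1 and spun at 1000 ×g for 5 min; the pellet was resuspended in buffer 2B to extract integral membrane proteins. β-Actin was checked to confirm fraction purity. Western blots used anti-GAT-1 and anti-syntaxin1A (both 1:4000) and anti-Na+-K+-ATPase (1:1000).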

[1] = test system: mice with photothrombotic stroke; assay: Motor function; assay type: in vivo, mouse
Method in brief: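 Photothrombotic stroke was induced with rose bengal, holding body temperature at 37 ± 0.5°C. For grid walking, each mouse walked freely for 5 min on a wire grid 50 cm high. For the cylinder task, mice explored a clear cylinder (15 cm tall, 10 cm diameter) for 5 min, and only rears with both forelimbs clearly visible were timed. Tests ran 7 days before stroke and at set days after stroke.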

GAT-1 [2] = assay: 3H-GABA uptake in HEK293 cells overexpressing GAT-1; assay type: cell-based; conditions: 100 nM; compared with Tat-Synt1A251-265mut (100 nM); n = 5
Method in brief: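 HEK293 cells were kept in MEM with 10% FBS and transduced with lentiviral GAT-1-EGFP. These GAT-1-overexpressing cells were incubated with peptide (100 nM), or with the mutant control peptide at the same concentration, before 3H-GABA uptake was measured.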

GAT-1 [3] = assay: GAT-1 level and membrane fraction; assay type: cell-based; conditions: 100 nM; compared with Tat-Synt1A251-265mut; n = 5
Method in brief: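 HEK293 cells lentivirally expressing GAT-1-EGFP were exposed to peptide at 100 nM. Cells were permeabilised in Extraction Buffer 1 and spun at 1000 ×g for 5 min to split cytosol from membranes. Integral membrane proteins were extracted from the pellet in Extraction Buffer 2B and taken straight to western blot. β-Actin, a cytosolic marker, served to check membrane-fraction purity.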

[4] = test system: extracellular GABA ([GABA]o); assay: Extracellular GABA in peri-infarct cortex; assay type: in vivo, mouse; conditions: microinjection 0.2 pmol/d days 5-7 after stroke; day 8 after stroke; microdialysis; n = 6
Method in brief: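 A CMA7 microdialysis probe was placed in peri-infarct cortex (AP 0, ML −0.65, DV −1.5 mm from bregma). It was perfused at 1 μL/min with bicarbonate-buffered saline containing 10 mM glucose. Dialysate was collected in 20-min fractions over 2 h, and the second fraction was analysed. GABA was measured by ELISA (activator, 37°C for 15 min in the dark, stop solution, A450).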

[5] = test system: layer 5 peri-infarct pyramidal neurons; assay: Whole-cell recordings in acute brain slices from treated mice; assay type: in vivo, mouse
Synt1A-SNAP-25 complex = assay: Co-IP of Synt1A-SNAP-25 complex in peri-infarct cortex; assay type: in vivo, mouse; conditions: microinjection 0.2 pmol/d days 5-7 after stroke; day 8; n = 5
Method in brief: (§1)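 Photothrombotic stroke was induced with rose bengal. Peptide was infused into the peri-infarct cortex through a 33-gauge injector in a guide cannula implanted in the infarct core (AP 0, ML −1.5, DV −1.0 mm from bregma). Dissected tissue was lysed 30 min in ice-cold RIPA and spun at 12,000 ×g for 15 min at 4°C. Lysates were precleared 1 h at 4°C with protein G magnetic beads before co-IP.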

Synt1A-VAMP-2 complex = assay: Co-IP of Synt1A-VAMP-2 complex in peri-infarct cortex; assay type: in vivo, mouse; conditions: microinjection 0.2 pmol/d days 5-7 after stroke; day 8; n = 5
Method in brief: as §1

[6] = test system: SNARE complex (Synt1A, SNAP-25, VAMP-2); assay: SNARE complex and monomer levels in synaptosomes; assay type: in vivo, mouse; conditions: 0.2 pmol/d days 5-7 after stroke, day 8
Method in brief: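 Peri-infarct tissue was homogenised at 4°C in 320 mM sucrose, 1 mM NaHCO3, 1 mM MgCl2 and 0.5 mM CaCl2. The homogenate was spun at 500 ×g for 2 min, and the supernatant at 10,100 ×g for 10 min. The pellet was resuspended in 0.32 M sucrose, layered on 0.8 M sucrose and spun at 9100 ×g for 15 min. The 0.8 M fraction was pelleted at 12,000 ×g for 15 min and taken up in SDS lysis buffer.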

peri-infarct cortex = assay: In vivo LFP and spike recording in peri-infarct cortex; parameters: species or system mouse; conditions: infused days 5-11 after stroke; recorded day 12
Method in brief: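 Spike-firing time histograms were built by counting spikes in sequential 1 s bins. Movement-related change was expressed as ((firing events during movement − firing events during stillness)/firing events during stillness) × 100.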

[7] = test system: midline-crossing BDA+ fibers, C7 spinal cord; assay: BDA tract tracing, axonal sprouting; assay type: in vivo, mouse; conditions: treatment days 5-11 after stroke; BDA day 34, staining day 48; n = 6
Method in brief: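 Contralateral cortex injected at two sites with 10% biotinylated dextran amine on day 34 after stroke. Fourteen days later, mice were transcardially perfused with ice-cold saline, then 4% PFA. Transverse cervical spinal cord and coronal brain sections were cut at 40 μm. BDA+ axons were labelled with streptavidin-Cy3 (1:500). Analysis was blinded.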

GAT-1-Synt1A interaction = GAT-1-Synt1A interaction (Mus musculus, UniProt P31648); assay: Synt1A-GAT-1 uncoupling activities of ZLQ series of compounds; conditions: Figures S4A/S4B; n = 3
[8] = 0.2 pmol/d days 5-7 after stroke, recorded day 8
[9] = compared with Tat-Synt1A251-265mut-treated mice
[10] = compared with sham and Tat-Synt1A251-265mut-treated mice with stroke

For `N[C@@H](CCC(=O)N[C@@H](CSN=O)C(=O)NCC(=O)O)C(=O)O` [GSNO], the “membrane contents of GAT-1 and Synt1A in cultured neurons” value (GAT-1 and Synt1A) was “significantly increased membrane contents of GAT-1 and Synt1A” and the “total levels of GAT-1 and Synt1A in cultured neurons” value (GAT-1 and Synt1A) was “had no effects on the total levels of GAT-1 and Synt1A”.

For Tat-TKKAVKYQSKARRKK [Tat-Synt1A251-265], the “motor functions of sham-operated mice” value ([1]; peptide microinjection, sham-operated mice) was “had no effect on motor functions of sham-operated mice”, the “3H-GABA uptake, HEK293 cells overexpressing GAT-1” value (GAT-1 [2]) was “did not affect” and the “expression of GAT-1, HEK293 cells overexpressing GAT-1” value (GAT-1 [3]) was “did not affect”. For the same compound, the “membrane distribution of GAT-1, HEK293 cells overexpressing GAT-1” value (GAT-1 [3]) was “did not affect”, the “stroke-induced increase in [GABA]o in the peri-infarct cortex” value [4] was “reversed stroke-induced increase in [GABA]o” and the “mEPSCs, sham-operated mice” value ([5]; 0.2 pmol/d) was “had no effect on sham-operated mice”. The “mIPSCs, sham-operated mice” value ([5]; 0.2 pmol/d) was “had no effect on sham-operated mice”, the “tonic GABA currents (Itonic), sham-operated mice” value ([5]; 0.2 pmol/d days 5-7, recorded day 8) was “had no effect on sham-operated mice” and the “effect of stroke on Itonic, GAT-1 CKO mice with stroke” value [5, 8] was “rather than that in GAT-1 CKO mice with stroke”. The “effect of stroke on Itonic, WT mice with stroke” value [5, 8] was “reversed the effect of stroke on Itonic”, the “mEPSC frequency, mice with stroke” value ([5]; 0.2 pmol/d, day 8 after stroke) was “reversed stroke-induced decrease in mEPSC frequency” and the “mIPSC frequency, mice with stroke” value ([5]; 0.2 pmol/d, day 8 after stroke) was “reversed the stroke-induced decrease in mIPSC frequency”. For the same compound, the “sEPSC amplitude, mice with stroke” value [5, 9] was “but not amplitude”, the “sEPSC frequency, mice with stroke” value [5, 9] was “significantly increased sEPSC frequency” and the “sIPSC amplitude, mice with stroke” value [5, 10] was “but not amplitude”. For the same compound, the “sIPSC frequency, mice with stroke” value [5, 10] was “significantly increased sIPSC frequency”, the “sEPSCs, sham-operated mice” value ([5]; mouse, in vivo) was “had no effect on sEPSCs” and the “sIPSCs, sham-operated mice” value ([5]; mouse, in vivo) was “had no effect on sIPSCs of sham-operated mice”. The “stroke-induced decrease in Synt1A-SNAP-25 complex” value (Synt1A-SNAP-25 complex) was “reversed stroke-induced decreases”, the “stroke-induced decrease in Synt1A-VAMP-2 complex” value (Synt1A-VAMP-2 complex) was “reversed stroke-induced decreases” and the “Synt1A, SNAP-25, or VAMP-2 monomer (synaptosomes)” value [6] was “did not affect”. For the same compound, the “stroke-induced decreases in SNARE complexes (synaptosomes)” value ([6]; n = 5-6) was “reversed stroke-induced decreases in SNARE complexes”, the “LFP power in delta (1-3 Hz) and theta (4-12 Hz) oscillations” value (peri-infarct cortex) was “significantly enhanced” and the “effects on cortical oscillations in GAT-1 CKO mice” value (peri-infarct cortex) was “disappeared in GAT-1 CKO mice”. For the same compound, the “movement-related spike firing rates, WT mice” value (peri-infarct cortex) was “reversed stroke-induced decrease in spike firing rates” and the “number of BDA+ fibers crossing the midline into the denervated spinal cord at the C7 level” value [7] was “significantly increased the number of BDA^+ fibers crossing the midline”.

With “[dR][Dmt][Cha][dK][dR]-NH2 (N-terminus assumed; SMILES Cc1cc(O)cc(C)c1C[C@H](NC(=O)[C@H](N)CCCNC(=N)N)C(=O)N[C@@H](CC1CCCCC1)C(=O)N[C@H](CCCCN)C(=O)N[C@H](CCCNC(=N)N)C(N)=O) [ZLQ-3]” the “impairment of motor functions, intranasal 5 mg/kg” value ([1]; 5 mg/kg intranasally days 5-11 after stroke, test day 12) was “attenuated the impairment of motor functions” and the “GAT-1-Synt1A uncoupling activity among the ZLQ series” value (GAT-1-Synt1A interaction) was “most potent GAT-1-Synt1A uncoupling activity”.
